We go through twelve compounds from ChEMBL document CHEMBL3864135, “Synthesis and pharmacological evaluation of functionalized isoindolinones on GABA-activated chloride currents in rat cerebellum granule cells in culture” (Bioorg Med Chem Lett, 2016).

Tested on in the first data set: not listed separately
Nature of the data set: Solubility of the compound in phosphate buffer at pH 3.2. It is filed as physicochemical.
Conditions: not given
With `Cl.O=C(CC1c2ccccc2C(=O)N1c1ccc([N+](=O)[O-])cn1)N1CCN(c2ccc(Cl)cc2)CC1` (stereo not given), the solubility entry is recorded as “Soluble”.
Still for that read-out and setting: in the case of `COc1ccc(N2CCN(C(=O)CC3c4ccccc4C(=O)N3c3ccc([N+](=O)[O-])cn3)CC2)cc1.Cl` (stereo not given) it was “Soluble”.
`CN1CCN(C(=O)CC2c3ccccc3C(=O)N2c2ccccn2)CC1.Cl` (stereo not given): the solubility result is “Soluble”.
For `CN1CCN(C(=O)CC2c3ccccc3C(=O)N2c2ccc(N)cn2)CC1.Cl` (stereo not given), the solubility result is reported as “Soluble”.
With `Cc1ccc(N2C(=O)c3ccccc3C2CC(=O)N2CCN(C)CC2)nc1.Cl` (stereo not given), the solubility entry is on record as “Soluble”.
Still for that read-out and setting: under `CN1CCN(C(=O)CC2c3ccccc3C(=O)N2c2ccc([N+](=O)[O-])cn2)CC1.Cl` (stereo not given) stands “Soluble”; under `Cl.O=C(CC1c2ccccc2C(=O)N1c1ccc([N+](=O)[O-])cn1)N1CCN(c2ccc(F)cc2)CC1` (stereo not given), “Soluble”.
Consider `CN1CCN(C(=O)CC2c3ccccc3C(=O)N2c2ccc(Br)cn2)CC1.Cl` (stereo not given), for which the solubility entry is listed as “Soluble”.
For `CN1CCN(C(=O)CC2c3ccccc3C(=O)N2c2ccc(Cl)cn2)CC1.Cl` (stereo not given), the solubility entry is listed as “Soluble”.
As for `Cl.O=C(CC1c2ccccc2C(=O)N1c1ccc([N+](=O)[O-])cn1)N1CCN(c2ccccc2)CC1` (stereo not given), the solubility result is listed as “Soluble”.
On to `Cc1ccc(N2CCN(C(=O)CC3c4ccccc4C(=O)N3c3ccc([N+](=O)[O-])cn3)CC2)cc1.Cl` (stereo not given), for which the solubility entry is reported as “Soluble”.

The target of another data set is T1, Gamma-aminobutyric acid receptor subunit alpha-1/beta-2/beta-3/gamma-2 (Rattus norvegicus) (UniProt P18508+P62813+P63079+P63138). The experiment in a line: Inverse agonist activity at GABA alpha1beta2beta3gamma2 receptor Bzd binding site in Sprague-Dawley rat cerebellar granule cells assessed as decrease in GABA-activated chloride currents at 0.47 uM by whole-cell patch clamp technique relative to control.
Conditions: not given
The gist of the method: (§1)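 Whole-cell patch clamp on cultured rat cerebellar granule cells. Peak, rapidly desensitizing chloride current evoked by 10 μM GABA, recorded with and without test compound. Compounds applied at 1 μM, or at 0.47 μM where solubility limited. Change expressed as percent of the current with GABA alone (E %), mean ± SEM. Student's t-test against GABA alone.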
On the technique in general: The patch-clamp technique gives a direct electrical read-out from membranes.
Regarding `CN1CCN(C(=O)CC2c3ccccc3C(=O)N2c2ccc(N)cn2)CC1.Cl` (stereo not given), the Efficacy came out at 23%.

Tested on in another data set: not listed separately
Nature of the data set: Solubility of the compound in ethanol. Format: physicochemical.
Conditions: not given
Consider `Cl.O=C(CC1c2ccccc2C(=O)N1c1ccc([N+](=O)[O-])cn1)N1CCN(c2ccc(Cl)cc2)CC1` (stereo not given), for which the solubility entry is “Soluble”.
On to `COc1ccc(N2CCN(C(=O)CC3c4ccccc4C(=O)N3c3ccc([N+](=O)[O-])cn3)CC2)cc1.Cl` (stereo not given), for which the solubility entry is “Soluble”.
Same read-out and setting: under `CN1CCN(C(=O)CC2c3ccccc3C(=O)N2c2ccccn2)CC1.Cl` (stereo not given) stands “Soluble”; under `CN1CCN(C(=O)CC2c3ccccc3C(=O)N2c2ccc(N)cn2)CC1.Cl` (stereo not given), “Soluble”; under `Cc1ccc(N2C(=O)c3ccccc3C2CC(=O)N2CCN(C)CC2)nc1.Cl` (stereo not given), “Soluble”.
With `CN1CCN(C(=O)CC2c3ccccc3C(=O)N2c2ccc([N+](=O)[O-])cn2)CC1.Cl` (stereo not given), the solubility result is given as “Soluble”.
`Cl.O=C(CC1c2ccccc2C(=O)N1c1ccc([N+](=O)[O-])cn1)N1CCN(c2ccc(F)cc2)CC1` (stereo not given): the solubility entry is “Soluble”.
Take `CN1CCN(C(=O)CC2c3ccccc3C(=O)N2c2ccc(Br)cn2)CC1.Cl` (stereo not given): the solubility result was “Soluble”.
In the case of `CN1CCN(C(=O)CC2c3ccccc3C(=O)N2c2ccc(Cl)cn2)CC1.Cl` (stereo not given), the solubility result was “Soluble”.
The same measure, in the same setting: under `Cl.O=C(CC1c2ccccc2C(=O)N1c1ccc([N+](=O)[O-])cn1)N1CCN(c2ccccc2)CC1` (stereo not given) stands “Soluble”; under `Cc1ccc(N2CCN(C(=O)CC3c4ccccc4C(=O)N3c3ccc([N+](=O)[O-])cn3)CC2)cc1.Cl` (stereo not given), “Soluble”.

A further data set concerns the target T1, Gamma-aminobutyric acid receptor subunit alpha-1/beta-2/beta-3/gamma-2 (Rattus norvegicus). The experiment in a line: Agonist activity at GABA alpha1beta2beta3gamma2 receptor Bzd binding site in Sprague-Dawley rat cerebellar granule cells assessed as increase in GABA-activated chloride currents at 1 uM by whole-cell patch clamp technique relative to control.
Conditions: not given
The gist of the method:
as §1
Turning to `CN1CCN(C(=O)CC2c3ccccc3C(=O)N2c2ccccn2)CC1.Cl` (stereo not given), the Efficacy was determined as 20%.
Take `Cc1ccc(N2C(=O)c3ccccc3C2CC(=O)N2CCN(C)CC2)nc1.Cl` (stereo not given): the Efficacy is 21%.
Consider `CN1CCN(C(=O)CC2c3ccccc3C(=O)N2c2ccc([N+](=O)[O-])cn2)CC1.Cl` (stereo not given), for which the Efficacy is 34%.
Consider `CN1CCN(C(=O)CC2c3ccccc3C(=O)N2c2ccc(Br)cn2)CC1.Cl` (stereo not given), for which the Efficacy came to 26%.
For the compound `CN1CCN(C(=O)OC2c3nccnc3C(=O)N2c2ccc(Cl)cn2)CC1` (stereo not given) [ZOPICLONE], the Efficacy turned out to be 58%.
With `CN1CCN(C(=O)CC2c3ccccc3C(=O)N2c2ccc(Cl)cn2)CC1.Cl` (stereo not given), the Efficacy came out at 18%.

Tested on in a further data set: not listed separately
Nature of the data set: Solubility of the compound in water. It is filed as physicochemical. The following applies: buffer.
Regarding `Cl.O=C(CC1c2ccccc2C(=O)N1c1ccc([N+](=O)[O-])cn1)N1CCN(c2ccc(Cl)cc2)CC1` (stereo not given), the solubility entry was “Soluble”.
Take `COc1ccc(N2CCN(C(=O)CC3c4ccccc4C(=O)N3c3ccc([N+](=O)[O-])cn3)CC2)cc1.Cl` (stereo not given): the solubility result is reported as “Soluble”.
With `CN1CCN(C(=O)CC2c3ccccc3C(=O)N2c2ccccn2)CC1.Cl` (stereo not given), the solubility result is “Soluble”.
Regarding `CN1CCN(C(=O)CC2c3ccccc3C(=O)N2c2ccc(N)cn2)CC1.Cl` (stereo not given), the solubility result is recorded as “Soluble”.
Consider `Cc1ccc(N2C(=O)c3ccccc3C2CC(=O)N2CCN(C)CC2)nc1.Cl` (stereo not given), for which the solubility result is “Soluble”.
On to `CN1CCN(C(=O)CC2c3ccccc3C(=O)N2c2ccc([N+](=O)[O-])cn2)CC1.Cl` (stereo not given), for which the solubility result is reported as “Soluble”.
For the compound `Cl.O=C(CC1c2ccccc2C(=O)N1c1ccc([N+](=O)[O-])cn1)N1CCN(c2ccc(F)cc2)CC1` (stereo not given), the solubility result is on record as “Soluble”.
Turning to `CN1CCN(C(=O)CC2c3ccccc3C(=O)N2c2ccc(Br)cn2)CC1.Cl` (stereo not given), the solubility result is recorded as “Soluble”.
For the compound `CN1CCN(C(=O)CC2c3ccccc3C(=O)N2c2ccc(Cl)cn2)CC1.Cl` (stereo not given), the solubility entry was “Soluble”.
Consider `Cl.O=C(CC1c2ccccc2C(=O)N1c1ccc([N+](=O)[O-])cn1)N1CCN(c2ccccc2)CC1` (stereo not given), for which the solubility result was “Soluble”.
Regarding `Cc1ccc(N2CCN(C(=O)CC3c4ccccc4C(=O)N3c3ccc([N+](=O)[O-])cn3)CC2)cc1.Cl` (stereo not given), the solubility entry is reported as “Soluble”.

In another data set the target is T1, Gamma-aminobutyric acid receptor subunit alpha-1/beta-2/beta-3/gamma-2 (Rattus norvegicus). Nature of the data set: Inverse agonist activity at GABA alpha1beta2beta3gamma2 receptor Bzd binding site in Sprague-Dawley rat cerebellar granule cells assessed as decrease in GABA-activated chloride currents at 1 uM by whole-cell patch clamp technique relative to control.
Conditions: not given
The method, boiled down:
as §1
In the case of `Cl.O=C(CC1c2ccccc2C(=O)N1c1ccc([N+](=O)[O-])cn1)N1CCN(c2ccc(Cl)cc2)CC1` (stereo not given), the Efficacy worked out at 36%.
For `COc1ccc(N2CCN(C(=O)CC3c4ccccc4C(=O)N3c3ccc([N+](=O)[O-])cn3)CC2)cc1.Cl` (stereo not given), the Efficacy was 21%.
Regarding `Cl.O=C(CC1c2ccccc2C(=O)N1c1ccc([N+](=O)[O-])cn1)N1CCN(c2ccccc2)CC1` (stereo not given), the Efficacy worked out at 27%.

Tested on in another data set: not listed separately
The experiment in a line: Solubility of the compound in DMSO.
Conditions: not given
Format: physicochemical.
For `Cl.O=C(CC1c2ccccc2C(=O)N1c1ccc([N+](=O)[O-])cn1)N1CCN(c2ccc(Cl)cc2)CC1` (stereo not given), the solubility entry is “Soluble”.
For `COc1ccc(N2CCN(C(=O)CC3c4ccccc4C(=O)N3c3ccc([N+](=O)[O-])cn3)CC2)cc1.Cl` (stereo not given), the solubility entry is reported as “Soluble”.
On to `CN1CCN(C(=O)CC2c3ccccc3C(=O)N2c2ccccn2)CC1.Cl` (stereo not given), for which the solubility result is on record as “Soluble”.
Turning to `CN1CCN(C(=O)CC2c3ccccc3C(=O)N2c2ccc(N)cn2)CC1.Cl` (stereo not given), the solubility entry is on record as “Insoluble”.
The same measure, in the same setting: in the case of `Cc1ccc(N2C(=O)c3ccccc3C2CC(=O)N2CCN(C)CC2)nc1.Cl` (stereo not given) it was “Soluble”; in that of `CN1CCN(C(=O)CC2c3ccccc3C(=O)N2c2ccc([N+](=O)[O-])cn2)CC1.Cl` (stereo not given), “Soluble”.
With `Cl.O=C(CC1c2ccccc2C(=O)N1c1ccc([N+](=O)[O-])cn1)N1CCN(c2ccc(F)cc2)CC1` (stereo not given), the solubility result is reported as “Soluble”.
Turning to `CN1CCN(C(=O)CC2c3ccccc3C(=O)N2c2ccc(Br)cn2)CC1.Cl` (stereo not given), the solubility entry was “Soluble”.
For `CN1CCN(C(=O)CC2c3ccccc3C(=O)N2c2ccc(Cl)cn2)CC1.Cl` (stereo not given), the solubility result is given as “Soluble”.
Take `Cl.O=C(CC1c2ccccc2C(=O)N1c1ccc([N+](=O)[O-])cn1)N1CCN(c2ccccc2)CC1` (stereo not given): the solubility entry was “Soluble”.
As for `Cc1ccc(N2CCN(C(=O)CC3c4ccccc4C(=O)N3c3ccc([N+](=O)[O-])cn3)CC2)cc1.Cl` (stereo not given), the solubility entry was “Insoluble”.

Tested on in another data set: not listed separately
The experiment in a line: Drug metabolism assessed as decarboxylated metabolite formation. Format: ADME.
Conditions: not given
Consider `CN1CCN(C(=O)OC2c3nccnc3C(=O)N2c2ccc(Cl)cn2)CC1` (stereo not given) [ZOPICLONE], for which the Drug metabolism stood at 50 %ID.
